Experiments:
K562 = assay: Antiproliferative activity against human K562 cells assessed as growth inhibition after 48 hrs by SRB assay; type: functional; conditions: K562, 48 h
Summary of the method: (§1)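 Cells exposed 48 h at 37 °C, 5% CO2 to 0.25, 2.5, 25 and 250 µg/mL in DMSO/RPMI (final DMSO 0.1%); doxorubicin standard at 0.025–25 µg/mL. Plates fixed with 50% TCA before (T0) and after treatment; protein content read by sulforhodamine B at 540 nm. GI50 (µM) from nonlinear regression of concentration–response curves; triplicate.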

[1] = Antiproliferative activity against human HaCaT cells assessed as growth inhibition after 48 hrs by SRB assay; type: cell-based; summary of the method: as §1
786-0 [2] = assay: Cytotoxicity against human 786-0 cells assessed as compound concentration required to inhibit total growth after 24 hrs by SRB assay; type: functional; conditions: 786-0, 24 h
Summary of the method: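 786-0 cells treated 24 h with 25, 50, 100 and 200 µM; growth measured by sulforhodamine B staining. Concentration giving total growth inhibition (TGI) calculated from the concentration–response data.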

786-0 [3] = assay: Cytotoxicity against human 786-0 cells assessed as compound concentration required to cause 50% cell death after 24 hrs by SRB assay; type: functional; conditions: 786-0, 24 h, read-out: LC50 (the source's name)
Summary of the method: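 786-0 cells exposed 24 h to 25, 50, 100 and 200 µM; growth measured by sulforhodamine B staining of TCA-fixed cells (540 nm) with time-zero plate; LC50 (50% cell death) and TGI derived by non-linear regression.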

786-0 [4] = assay: Induction of cell death in human 786-0 cells assessed as phosphatidylserine externalization at 50 uM after 24 hrs by annexin V/7-amino-actinomycin D double staining based flow cytometric analysis (reference value: 3.8 +/- 0.5%); type: functional
786-0 [5] = assay: Induction of cell death in human 786-0 cells assessed as loss of cell membrane integrity at 50 uM after 24 hrs by annexin V/7-amino-actinomycin D double staining based flow cytometric analysis (reference value: 3.6+/- 0.8%); type: functional
786-0 [6] = assay: Cell cycle arrest in human 786-0 cells assessed as reduction in G1 phase at 25 uM after 24 hrs by propidium iodide based flow cytometric analysis (reference value: 46.7 +/- 0.8%); type: functional; set-up: scale not given: the % may be the effect or the level left
786-0 [7] = assay: Cell cycle arrest in human 786-0 cells assessed as accumulation at S phase at 25 uM after 24 hrs by propidium iodide based flow cytometric analysis (reference value: 14.6 +/- 1.3%); type: functional
786-0 [8] = assay: Cell cycle arrest in human 786-0 cells assessed as accumulation at G2/M phase at 25 uM after 24 hrs by propidium iodide based flow cytometric analysis (reference value: 35.7 +/- 0.9%); type: functional
[9] = Acute toxicity in Balb/C mouse assessed as survival rate at 400 mg/kg, po; type: organism-based; conditions: in vivo
Summary of the method: (§2)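 Fixed dose procedure following OECD guideline; Balb/C mice (20-35 g) fasted 16 h, groups of 5 given single oral doses stepwise at 600, 400 and 200 mgKg-1; survival and clinical signs of pain, suffering and impending death recorded per OECD guidance.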

Mus musculus [10] = assay: Acute toxicity in Balb/C mouse assessed as adhesion of organs at 600 mg/kg, po; type: organism-based; conditions: in vivo; summary of the method: as §2
Mus musculus [11] = assay: Acute toxicity in Balb/C mouse assessed as pain, suffering and impending death at 200 to 400 mg/kg, po; type: organism-based; conditions: in vivo; summary of the method: as §2
[12] = Antitumor activity against mouse EAT implanted in Balb/C mouse assessed as change in paw volume at 30 mg/kg, po administered on day 3 post tumor inoculation measured on day 3 by plethysmometer analysis (reference value: 40.2 +/- 7.0%); type: functional
[13] = Antitumor activity against mouse EAT implanted in Balb/C mouse assessed as change in paw volume at 100 mg/kg, po administered on day 3 post tumor inoculation measured on day 3 by plethysmometer analysis (reference value: 40.2 +/- 7.0%); type: functional
[14] = Antitumor activity against mouse EAT implanted in Balb/C mouse assessed as change in paw volume at 30 mg/kg, po administered on day 3 post tumor inoculation measured on day 6 by plethysmometer analysis (reference value: 86.1 +/- 5.7%); type: functional
[15] = Antitumor activity against mouse EAT implanted in Balb/C mouse assessed as change in paw volume at 300 mg/kg, po administered on day 3 post tumor inoculation measured on day 6 by plethysmometer analysis (reference value: 86.1 +/- 5.7%); type: functional
[16] = Antitumor activity against mouse EAT implanted in Balb/C mouse assessed as change in paw volume at 100 mg/kg, po administered on day 3 post tumor inoculation measured on day 9 by plethysmometer analysis (reference value: 95.5 +/- 5.2%); type: functional
[17] = Antitumor activity against mouse EAT implanted in Balb/C mouse assessed as change in paw volume at 300 mg/kg, po administered on day 3 post tumor inoculation measured on day 9 by plethysmometer analysis (reference value: 95.5 +/- 5.2%); type: functional
[18] = Antitumor activity against mouse EAT implanted in Balb/C mouse assessed as change in paw volume at 30 mg/kg, po administered on day 3 post tumor inoculation measured on day 12 by plethysmometer analysis (reference value: 125.5 +/- 7.5%); type: functional
[19] = Antitumor activity against mouse EAT implanted in Balb/C mouse assessed as change in paw volume at 100 mg/kg, po administered on day 3 post tumor inoculation measured on day 12 by plethysmometer analysis (reference value: 125.5 +/- 7.5%); type: functional
[20] = Antitumor activity against mouse EAT implanted in Balb/C mouse assessed as change in paw volume at 300 mg/kg, po administered on day 3 post tumor inoculation measured on day 12 by plethysmometer analysis (reference value: 125.5 +/- 7.5%); type: functional
[21] = Antitumor activity against mouse EAT implanted in Balb/C mouse assessed as change in paw volume at 100 mg/kg, po administered on day 3 post tumor inoculation measured on day 15 by plethysmometer analysis (reference value: 166.5 +/- 6.0%); type: functional
[22] = Antitumor activity against mouse EAT implanted in Balb/C mouse assessed as change in paw volume at 300 mg/kg, po administered on day 3 post tumor inoculation measured on day 15 by plethysmometer analysis (reference value: 166.5 +/- 6.0%); type: functional
[23] = Antiproliferative activity against human UACC62 cells assessed as growth inhibition after 48 hrs by SRB assay; type: functional; conditions: UACC-62, 48 h; summary of the method: as §1
MCF7 = assay: Antiproliferative activity against human MCF7 cells assessed as growth inhibition after 48 hrs by SRB assay; type: functional; conditions: MCF7, 48 h; summary of the method: as §1
786-0 [24] = assay: Antiproliferative activity against human 786-0 cells assessed as growth inhibition after 48 hrs by SRB assay; type: functional; conditions: 786-0, 48 h; summary of the method: as §1
NCI-H460 = assay: Antiproliferative activity against human NCI-H460 cells assessed as growth inhibition after 48 hrs by SRB assay; type: functional; conditions: NCI-H460, 48 h; summary of the method: as §1
[25] = Antiproliferative activity against human PC3 cells assessed as growth inhibition after 48 hrs by SRB assay; type: functional; conditions: PC-3, 48 h; summary of the method: as §1
HT-29 = assay: Antiproliferative activity against human HT-29 cells assessed as growth inhibition after 48 hrs by SRB assay; type: functional; conditions: HT-29, 48 h; summary of the method: as §1

S=C(N/N=C/c1cccs1)Nc1ccc(Br)cc1
GI50 (K562): > 100 µM
GI50 at 48 h [1]: 0.8 µM
TGI (786-0 [2]): 28 µM
CC50 (786-0 [3]): 91.8 µM
Activity (786-0 [4]): 21.9%
Activity (786-0 [5]): 35.7%
Activity (786-0 [6]): 44.9%
Activity (786-0 [7]): 13.9%
Activity (786-0 [8]): 35.9%
survival [9]: 100%
Activity (Mus musculus [10]): Toxic
Activity (Mus musculus [11]): Non-toxic
Activity [12]: 26.8%
Activity [13]: 33.4%
Activity [14]: 60.6%
Activity [15]: 75.1%
Activity [16]: 73.7%
Activity [17]: 72.8%
Activity [18]: 36.3%
Activity [19]: 75.8%
Activity [20]: 64%
Activity [21]: 118.6%
Activity [22]: 106%
GI50 [23]: 71.1 µM
GI50 (MCF7): < 0.74 µM
GI50 (786-0 [24]): 4.5 µM
GI50 (NCI-H460): 4.7 µM
GI50 [25]: 79.4 µM
GI50 (HT-29): 17.7 µM

Reference: ChEMBL document CHEMBL3734720, “Synthesis of thiophene-thiosemicarbazone derivatives and evaluation of their in vitro and in vivo antitumor activities” (Eur J Med Chem, 2015)
